≈ marks a conversion by molar mass, not a printed value.

Data set [1] can be described thus: Cytotoxicity against C57BL/6 mouse peritoneal macrophages assessed as cell viability measured after 48 hrs by MTT assay. It counts as cell-based. The following applies: C57BL/6, Peritoneal macrophage cell. The procedure, abridged:
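Thioglycollate-elicited peritoneal macrophages from male C57BL/6 mice, 6–8 weeks old, in RPMI with 10% FBS. Seeded 1 x 10^5 cells/well, pre-incubated 24 h at 37°C. Exposed 48 h at 37°C, 5% CO2, to eight nonserial dilutions from 100 to 0.0128 µM, with 0.5% DMSO control. MTT read-out, % inhibition versus DMSO control. IC50 reported as median with 95% CI. Triplicate, two independent experiments.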

The subject of data set [2] is Cryptococcus neoformans. Description: Antifungal activity against Cryptococcus neoformans ATCC 24067 after 48 to 72 hrs by broth microdilution method. It counts as functional. The procedure, abridged: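 CLSI M27-A3 broth microdilution. Isolates subcultured twice on SDA, 48 h at 35°C. Saline suspension adjusted to 70% transmittance at 530 nm, then diluted to 1-5 x10^3 cells/mL in RPMI with L-glutamine, 0.165 M MOPS, pH 7.0. Compounds in DMSO, tested at […]. 35°C for 48-72 h. MIC read visually as the lowest concentration giving an optically clear well.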

A short description of data set [3]: Selectivity index, ratio of IC50 for C57BL/6 mouse peritoneal macrophages to MIC for Cryptococcus neoformans ATCC 24067. The procedure, abridged:
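SI = IC50/MIC. Thioglycollate-elicited peritoneal macrophages from C57BL/6 mice are seeded at 1 x 10^5/well. They are exposed for 48 h at 37°C to eight concentrations from 100 to 0.0128 µM. Viability read by MTT versus 0.5% DMSO control, triplicate in two experiments.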

The nature of data set [4]: Selectivity index, ratio of IC50 for African green monkey Vero cells to MIC for Cryptococcus neoformans ATCC 24067. It counts as toxicity, cell-based.
Data set [5] deals with Vero. Briefly: Cytotoxicity against African green monkey Vero cells assessed as cell viability measured after 48 hrs by MTT assay. The following applies: Chlorocebus sabaeus. The class given is cell-based. The procedure, abridged:
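VERO cells in D-MEM with 5% FBS, used up to 20 passages. Seeded 1 x 10^4 cells/well, pre-incubated 24 h at 37°C. Exposed 48 h at 37°C, 5% CO2, to eight nonserial dilutions from 100 to 0.0128 µM, with 0.5% DMSO control. MTT reduction read-out, corrected for background and blank. IC50 reported as median with 95% CI. Triplicate, two independent experiments.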
For orientation: Tetrazolium dyes change colour on reduction, which living cells bring about.

The term IC50 denotes the concentration that gives 50% inhibition. Broadly, the MIC is the lowest concentration that inhibits growth of the organism. For `C(=C1/CCCC/C1=N\Nc1nc(-c2ccccc2)cs1)/c1ccccc1`, the half-maximal inhibitory concentration (IC50) in data set [1] and in data set [5] was greater than 100 µM throughout. Besides, the MIC in data set [2] is 15.6 µM (≈ 5.61 µg/mL). Also, the Ratio in data set [3] came out at 6.41. Besides, the selectivity ratio in data set [4] was determined as 6.41.
Regarding `COc1ccc(-c2csc(N/N=C/c3ccccc3)n2)cc1`, the MIC in data set [2] is greater than 250 µM.
Turning to `COc1ccc(/C=N/Nc2nc(-c3ccc(Cl)cc3)cs2)cc1OC`, the IC50 in data set [1] and in data set [5] was greater than 100 µM each time. In addition, inhibition of growth in data set [2] (MIC) required 15.6 µM (≈ 5.83 µg/mL). Moreover, in data set [3], the Ratio is recorded as 6.41. The selectivity ratio in data set [4] was 6.41.
Consider `CN(C)c1ccc(/C=N/Nc2nc(-c3ccccc3)cs2)cc1`, for which, in data set [2], the MIC is greater than 250 µM.
Same read-out and setting: next, `COc1ccc(-c2csc(N/N=C/c3ccncc3)n2)cc1`: greater than 250 µM.
The same measure, in the same setting: next, `COc1ccc(-c2csc(N/N=C/c3ccc(N(C)C)cc3)n2)cc1`: greater than 250 µM.
As for `Clc1ccc(-c2csc(N/N=C3\CCCC\C3=C/c3ccccc3)n2)cc1`, the IC50 in data set [1] and in data set [5] was greater than 100 µM in each case. In data set [2], this compound displayed a minimum inhibitory concentration (MIC) of 7.8 µM (≈ 3.07 µg/mL). Besides, in data set [3], the Ratio is recorded as 12.8. In data set [4], the selectivity ratio came out at 12.8.
`COc1ccc(-c2csc(N/N=C/c3ccc(C)cc3)n2)cc1` returned an MIC in data set [2] greater than 250 µM.
Turning to `COc1ccc(-c2csc(N/N=C3\CCCC\C3=C/c3ccccc3)n2)cc1`, the IC50 in data set [1] and in data set [5] was greater than 100 µM each time. Further, in data set [2], the MIC stood at 7.8 µM (≈ 3.04 µg/mL). The Ratio in data set [3] was found to be 12.8. Further, the selectivity ratio in data set [4] is 12.8.

(Values after ChEMBL document CHEMBL3616437, “Thiazole compounds with activity against Cryptococcus gattii and Cryptococcus neoformans in vitro” (Eur J Med Chem, 2015).)
